Rows were chosen to be rich in hits. Some 2.7% of all compounds tested hit in one or more screens of this group.
PAFAH1B2 FP inh: PAFAH1B2 enzyme inhibitors, primary screen, biochemical, fluorescence polarization, human | Platelet-activating factor acetylhydrolase IB subunit alpha2 (Homo sapiens), P68402 | recombinant PAFAH1B2, FP-rhodamine activity probe | inhibition, % at 3.39 µM | 1.2% of 340,000 active | AID 492953, 2010;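 active = inhibition above the mean of all tested compounds plus 3 SD, cut at about 24% in these data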;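 also: 0% = enzyme with DMSO and 100% = wells lacking PAFAH1B2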
Target sequence (P68402 whole entry, looked up): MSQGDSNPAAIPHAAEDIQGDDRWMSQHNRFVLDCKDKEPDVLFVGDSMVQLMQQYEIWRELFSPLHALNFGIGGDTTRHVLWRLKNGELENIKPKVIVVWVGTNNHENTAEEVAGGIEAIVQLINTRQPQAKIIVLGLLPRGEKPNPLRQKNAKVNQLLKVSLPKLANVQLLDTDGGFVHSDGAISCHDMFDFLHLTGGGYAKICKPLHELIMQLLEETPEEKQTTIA
PAFAH2 inh: PAFAH2 enzyme inhibitors, primary screen, biochemical, fluorescence polarization, human; recombinant PAFAH2, FP-rhodamine activity probe; 0.99% of 340,000 active; Platelet-activating factor acetylhydrolase 2, cytoplasmic (Homo sapiens), Q99487; inhibition, % at 3.39 µM; AID 492956, 2010;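 active = inhibition above the mean over all tested compounds plus 3 SD, cut at about 30% in these data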;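 also: inhibitors block probe labeling of enzyme so polarization drops; 0% = enzyme with DMSO and 100% = wells lacking PAFAH2 protein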
pPAFAH FP inh: pPAFAH enzyme inhibitors, primary screen, biochemical, fluorescence polarization, human. recombinant pPAFAH, FP-rhodamine probe fluorescence polarization. inhibition, % at 3.39 µM. 1.5% of 330,000 active. AID 463082, 2010;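 active = inhibition above the mean inhibition across the screen plus 3 SD, cut at about 25% in these data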;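 also: inhibitors block binding of the rhodamine activity-based probe so polarization drops; 0% = enzyme with DMSO and 100% = wells lacking pPAFAH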
PAFAH1B3 inh: PAFAH1B3 enzyme inhibitors, primary screen, biochemical, fluorescence polarization, human. recombinant PAFAH1B3, FP-rhodamine probe. inhibition, % at 3.39 µM. 0.28% of 340,000 active. AID 492972, 2010;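 active = inhibition above the screen-wide average of all tested compounds plus 3 SD, cut at about 25% in these data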;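 also: 0% = enzyme with DMSO only and 100% = wells lacking PAFAH1B3 protein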
ARFGAP1 inh: inhibitors of rat ARFGAP1 GAP activity, primary screen, biochemical, fluorescence polarization, GDP tracer; ADP-ribosylation factor GTPase-activating protein 1 (Rattus norvegicus), Q62848; Arfgap1-stimulated ARF1 GTP hydrolysis, GDP FP detection; inhibition, % at 16.5 µM; 0.26% of 360,000 active; AID 651572, 2012;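 active = inhibition above a per-plate limit, mean inhibition of low control wells plus 3 SD, cut at about 25% in these data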;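 also: 0% = DMSO wells with enzyme and 100% = wells lacking Arfgap1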
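Material: rat Arfgap1 catalytic domain, aa 1-136; also added: human ARF1(Δ1-17)-GTP substrate; compound dosing: one concentration, 16.5 µM, DMSO 1.26%; incubation: GTP hydrolysis reaction 2 h at 25 °C; measured by: Tracer-displacement fluorescence polarization with EDTA stop, 620/688 nm; evaluation: % inhibition from polarization; repeats: one replicate per compound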
ASAP1 GAP inh: inhibitors of human ASAP1 ArfGAP activity, primary screen, biochemical, fluorescence polarization. Arf-GAP with SH3 domain, ANK repeat and PH domain-containing protein 1 (Homo sapiens), …. ASAP1-stimulated ARF1 GTP hydrolysis, GDP FP detection. inhibition, % at 16.5 µM. 0.19% of 360,000 active. AID 624377, 2012; in the data active = inhibition above about 25%;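 also: 0% = vehicle with enzyme and substrate and 100% = no enzyme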
Target sequence (Q9ULH1 325-724 limits assumed): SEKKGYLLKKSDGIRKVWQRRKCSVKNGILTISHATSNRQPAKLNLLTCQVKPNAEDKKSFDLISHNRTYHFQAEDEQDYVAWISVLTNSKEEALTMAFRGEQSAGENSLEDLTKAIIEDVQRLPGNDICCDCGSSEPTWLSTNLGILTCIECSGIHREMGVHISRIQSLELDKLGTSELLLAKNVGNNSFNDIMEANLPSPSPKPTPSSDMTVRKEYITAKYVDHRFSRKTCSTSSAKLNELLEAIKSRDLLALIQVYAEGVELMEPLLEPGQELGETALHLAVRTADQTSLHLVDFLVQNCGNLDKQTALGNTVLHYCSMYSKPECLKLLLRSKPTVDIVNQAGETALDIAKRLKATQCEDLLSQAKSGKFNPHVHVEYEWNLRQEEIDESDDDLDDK
* = called active by the depositor; . = no result given.

SMILES	PAFAH1B2 FP inh	PAFAH2 inh	pPAFAH FP inh	PAFAH1B3 inh	ARFGAP1 inh	ASAP1 GAP inh
Cc1noc(C)c1S(=O)(=O)N1CCCc2nc(-c3ccccc3)ccc21	.	.	.	.	-3	-11
N/C(=N\OC(=O)CCc1ccccc1)c1ccc(Br)cc1	71*	-2	6	4	5	-13
Cc1cccc(C(=O)OCC(=O)Nc2ccc3c(c2)OCCO3)c1O	3	4	0	-2	7	6
COCCOc1cc(NC(=O)c2ccccc2)c(Cl)cc1Cl	6	8	2	7	-10	1
Cc1cc(C(=O)OCC(=O)NC2CCCCC2C)c2ccccc2n1 (stereo not drawn)	5	22	2	-1	-4	4
CCN(C[C@H]1N[C@@](Cc2ccccc2)(C(=O)OC)[C@H]2C(=O)N(Cc3ccccc3)C(=O)[C@@H]12)C(=O)Nc1ccc(C(F)(F)F)cc1	-11	-28	-17	-12	-2	-4
FC(F)(F)c1ccccc1CN1CCCc2nc(-c3ccc(Br)cc3)ccc21	.	.	.	.	4	2
FC(F)(F)c1nc2cc3nc4ccccc4[nH]c3cc2n1	8	0	31*	10	-3	5
COC(=O)[C@]1(Cc2ccccc2)NC=C(C(=O)c2ccccc2)[C@@H]1c1cccs1	.	.	.	.	8	14
O=C(Nc1nnc([C@H]2C[C@H](O)[C@@H](CO)O2)s1)c1ccccc1F	.	.	.	.	8	-14
O=C(NCC1CCCO1)c1cccc(S(=O)(=O)Nc2ccc(F)cc2)c1 (stereo not drawn)	7	1	25*	9	-9	-5
O=C(COc1ccc(Cl)cc1)c1ccc(O)cc1O	27*	-8	-2	3	-1	2
CC1(C(=O)NC2CCCCC2)CCC(=O)N1C1CCN(Cc2ccccc2)CC1 (stereo not drawn)	.	.	.	.	-6	9
CC1CC(C)CN(CCCNC(=O)C2CCC(=O)N2C2CCCC2)C1 (stereo not drawn)	-1	-1	1	-4	32*	-9
COC(=O)C1=C(C)N(Cc2ccccc2C(F)(F)F)C(=NCc2ccc(C(F)(F)F)cc2)NC1c1ccc(C(F)(F)F)cc1 (stereo not drawn)	.	.	.	.	13	17
C=C(C)C(COc1c2occc2cc2ccc(=O)oc12)OC(C)(C)C(O)COc1c2occc2cc2ccc(=O)oc12 (stereo not drawn)	66*	1	7	7	13	10
C=CCNC(=O)c1onc(CSc2ccc(Cl)cc2)c1C(=O)NCC=C	25*	-8	0	-5	6	-1
CN(C)c1ccc(-c2ccnc3c2CC(C)(C(=O)NCCC(F)(F)F)O3)cc1 (stereo not drawn)	.	.	.	.	-7	1
CC(=O)c1ccc(NC(=S)NN2C(C)CCCC2C)cc1 (stereo not drawn)	-3	-1	-1	-2	-7	17
Cc1c(Cl)cccc1NC(=O)CSCc1cc(=O)[nH][nH]1	2	-2	25*	1	-3	8
Cn1cnnc1Sc1ccc(/C=C(\CCC(=O)O)c2nc3ccccc3s2)cc1[N+](=O)[O-]	26*	-3	7	3	-6	5
Cc1ccc(-c2nc3ccc(Br)cn3c2Cc2cccc(Cl)c2)cc1	.	.	.	.	-9	-5
Cc1ccc(C)c(NC(=O)CN(C)C(=O)c2ccc3[nH]c4c(c3c2)CC(C)CC4)c1 (stereo not drawn)	40*	3	8	5	4	10
O=C(CSc1nc2ccccc2c(=O)n1-c1ccccc1)NCC1CCCO1 (stereo not drawn)	5	10	2	8	2	2
O=C(Oc1c(-c2ccccc2)c(=O)n2c3c(cccc13)CC2)c1ccccc1	.	.	26*	.	-11	-2
SMILES	PAFAH1B2 FP inh	PAFAH2 inh	pPAFAH FP inh	PAFAH1B3 inh	ARFGAP1 inh	ASAP1 GAP inh
CCOC(=O)Cc1csc2nc(-c3ccccc3)cn12	.	.	.	.	-7	-9
COc1ccc(-c2ccc3c(n2)CCCN3S(=O)(=O)c2cccs2)cc1	.	.	.	.	-4	2
N#Cc1c(SCC(N)=O)nsc1SCc1ccc(Cl)cc1	30*	-3	2	6	4	3
Cc1nn(-c2ccccc2)c(C)c1NC(=O)COC(=O)c1ccc(Cl)c(N)c1	3	27	28*	8	-12	1
O=C(CNS(=O)(=O)c1ccc(Br)s1)NCCc1ccc(Cl)cc1	29*	-1	0	1	8	-4
Cc1c(CCC(=O)O)c(=O)oc2cc(OCc3cccc(F)c3)ccc12	4	-3	9	10	9	-2
C[C@H](CO)N1C[C@H](C)[C@@H](CN(C)C(=O)Nc2ccc(C(F)(F)F)cc2)Oc2c(NC(=O)Nc3ccccc3)cccc2C1=O	57*	-9	1	-9	-12	4
COc1ccc(C(=O)c2[nH]c(N)c(C(=O)c3c[nH]c4ccccc34)c2-c2ccc(OC)cc2)cc1	.	.	.	.	-6	3
Cc1ccc(C(=O)NCc2cccnc2)cc1S(=O)(=O)Nc1ccccc1	0	13	27*	-7	1	-1
O=C1Nc2ccccc2SC(c2ccccc2)C1O (stereo not drawn)	6	12	34*	1	3	12
COc1ccc2cc(C(=O)Nc3ccc(O)cc3)sc(=O)c2c1OC	1	9	7	3	21	7
N#CCS(=O)(=O)c1cccc[n+]1[O-]	.	.	.	.	5	2
COc1ccc(S(=O)(=O)Nc2ccc3c(c2)C(=O)N([C@@H](C)CO)C[C@H](C)[C@H](CN(C)S(=O)(=O)c2ccc(F)cc2)O3)cc1	39*	6	17	9	2	-3
Clc1ccc(C2Nc3cccc4cccc(c34)N2)c(Cl)c1	9	5	.	11	-8	6
CCOC(=O)Cn1c(=O)oc2cc(S(=O)(=O)NCCc3ccc(C)cc3)ccc21	4	-8	29*	7	-5	-14
COC(=O)N/N=C/c1ccc(-c2cccc(Cl)c2)o1	0	-2	3	-4	0	5
O=C(CSc1n[nH]c(-c2ccc(S(=O)(=O)N3CCCCC3)cc2)n1)Nc1nccs1	39*	6	17	2	15	7
COc1ccc(NS(=O)(=O)c2ccc(Cl)c(NC(=O)c3ccccc3F)c2)cc1	-2	1	7	1	11	-1
C/C(=N/NS(=O)(=O)c1ccc(Cl)cc1)c1cccc(NC(=O)c2ccc(Cl)cc2Cl)c1	-6	9	25*	12	-3	8

Source: PubChem (The Scripps Research Institute Molecular Screening Center)
